NTR1 agonist = agonists of human neurotensin receptor NTR1 | P30989 | NTR1-U2OS beta-arrestin-GFP spot imaging, agonist mode | activation, % at 20 µM | 0.17% of 330,000 active;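 active means activation at or above 40% of the spot to cytoplasm intensity ratio, with at least 20 cells analyzed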;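 further: 0% = DMSO without peptide and 100% = 100 nM NTR1 peptide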
sPLA2-III inh = Blocks human group III sPLA2 activity | QFRET BODIPY PC-A2 liposome hydrolysis, fluorescence | Q9NZ20 | inhibition, % at 12.2 µM | 0.56% of 370,000 active;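 active means inhibition above mean plus 3 SD of compounds lying within the high and low control bounds, cut at about 19% in these data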;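 further: 0% = median of test compound wells and 100% = no enzyme DMSO wells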
MC4R antagonist = human MC4R antagonism in cAMP assay. 0.48% of 360,000 active. MC4R-expressing cells, MTII-stimulated cAMP, LANCE TR-FRET. P32245. inhibition, % at 6.5 µM;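 active means inhibition above its plate's cutoff, the mean of tested wells on that plate plus 3 SD, cut at about 29% in these data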;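 further: 0% = Melanotan II alone and 100% = Melanotan II plus saturating MCL0020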
Target sequence (P32245 whole entry, looked up): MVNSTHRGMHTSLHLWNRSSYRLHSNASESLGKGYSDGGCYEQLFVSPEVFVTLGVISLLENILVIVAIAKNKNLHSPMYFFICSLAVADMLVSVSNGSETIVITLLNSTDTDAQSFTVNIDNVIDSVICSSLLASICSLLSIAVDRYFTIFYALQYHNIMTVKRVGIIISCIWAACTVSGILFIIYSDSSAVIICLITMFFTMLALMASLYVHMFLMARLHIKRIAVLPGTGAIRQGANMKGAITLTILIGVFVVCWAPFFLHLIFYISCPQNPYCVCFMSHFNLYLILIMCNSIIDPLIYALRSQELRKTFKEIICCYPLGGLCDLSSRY
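System: U2OS cells stably expressing human melanocortin 4 receptor (MC4R). Reagent: Melanotan II challenge after compound preincubation. Doses: 6.5 µM. Times: 30-min compound, 1-h challenge, 1-h detection, room temperature. Measured by: TR-FRET with Eu-cAMP and labeled anti-cAMP, 671 nm. Replicates: singlicate.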
Exocytosis inh = lytic granule exocytosis inhibition | TALL-104 LAMP-1 surface exposure, flow cytometry; cells stimulated with thapsigargin and PMA | inhibition, % at 10 µM | 0.66% of 360,000 active;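 active means inhibition above about 55%, limit read from the data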
A1 inh = inhibitors of the anti-apoptotic protein A1, read as caspase activation. MEF A1-2A-BIM cells, Caspase-Glo 3/7 luminescence, 3 h; percent of clofoctol response, vehicle zero. caspase activation, % (test concentration not listed). 0.066% of 330,000 active. AID 2462;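 active means over half of replicate activation scores above 10%, or exactly half above 10 with the replicate mean above 10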
MC4R ag barr = human MC4R agonism via beta-arrestin | U2OS MC4R beta-arrestin complementation, luminescence; percent of melanotan II response, DMSO zero | activation, % at 8.9 µM | 0.98% of 360,000 active | AID 540308;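 active means activation above a per-plate cutoff, the mean activation of sample wells on that plate plus 3 SD, cut at about 8% in these data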
MC4R barr conf = human MC4R beta-arrestin agonism confirmation; shares compounds with MC4R ag barr; U2OS MC4R beta-arrestin recruitment, luminescence; scaled DMSO 0%, Melanotan II 100%; activation, % at 8.9 µM; 31% of 2,400 active; AID 602192;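 active means mean activation across replicates above the hit cutoff set in the earlier primary screen, cut at about 8% in these data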
MOR DOR agonist = activates mu-delta opioid heterodimer, MC4R agonist counter-screen; shares compounds with MC4R ag barr; U2OS PathHunter beta-arrestin, beta-gal luminescence; percent of deltorphin B response, DMSO zero; activation, % at 9.2 µM; 5.8% of 2,400 active; AID 602194;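 active means mean activation across replicates exceeds the hit threshold derived in the earlier primary screen, cut at about 18% in these data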;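 further: 100% = deltorphin B at 0.9 µM final and 0% = DMSO alone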
The depositor's hits bear a star. This is a sample that favours compounds with a hit; in the whole collection about 2.5% have one here.

What do the screens show for `CCNS(=O)(=O)c1ccc(NS(=O)(=O)c2cc(C)ccc2C)cc1`?
NTR1 agonist: -2; sPLA2-III inh: -19; MC4R antagonist: -1; Exocytosis inh: 2; A1 inh: 0; MC4R ag barr: -1

What do the screens show for `O=C(NC(=S)NCCN1CCOCC1)c1ccccc1Cl`?
NTR1 agonist: -4; sPLA2-III inh: 5; MC4R antagonist: -8; Exocytosis inh: -1; A1 inh: 0; MC4R ag barr: 2

Results for c1cc2cc(CNc3nc(NCC4CC4)nc4ccsc34)ccc2o1 ?
sPLA2-III inh: -11; MC4R antagonist: -3; Exocytosis inh: 17; MC4R ag barr: 0

Results for Cc1cccc(C(=O)Oc2ccc(/C=N/NC(=O)c3ccccc3O)cc2)c1 ?
NTR1 agonist: 22; sPLA2-III inh: -23; MC4R antagonist: 3; Exocytosis inh: 0; A1 inh: -2; MC4R ag barr: 4

Results for Cc1ccc2nc(NC(=O)CCNS(=O)(=O)c3ccc(Br)s3)sc2c1 ?
NTR1 agonist: 0; MC4R antagonist: 4; Exocytosis inh: -1; A1 inh: 0; MC4R ag barr: 14*; MC4R barr conf: 7; MOR DOR agonist: 7

How did Cc1ccccc1-c1nnc(NC(=O)CSc2nc3ccccc3s2)s1 do in these assays?
NTR1 agonist: 5; sPLA2-III inh: -22; MC4R antagonist: 0; Exocytosis inh: 0; A1 inh: 1; MC4R ag barr: 16*; MC4R barr conf: 10*; MOR DOR agonist: 4

What do the screens show for `Cc1c(C(=O)Nc2ccccn2)oc2ccccc12`?
NTR1 agonist: 0; sPLA2-III inh: 1; MC4R antagonist: -6; Exocytosis inh: -5; A1 inh: 1; MC4R ag barr: 0

How did C/C=C(/C)C(=O)OC1CC(C)(C)C[C@H]2C3=CC[C@@H]4[C@@]5(C)CCC(O[C@@H]6O[C@@H](C(=O)O)[C@@H](O)C(O[C@@H]7OC[C@H](O)[C@@H](O)[C@@H]7O[C@@H]7OC(CO)C(O)[C@@H](O)[C@@H]7O)C6O[C@@H]6OC(CO)C(O)C(O)C6O)[C@@](C)(CO)[C@@H]5CC[C@]4(C)[C@]3(C)CC(O)[C@@]12CO (stereo partly specified) do in these assays?
NTR1 agonist: 8; MC4R antagonist: 27; Exocytosis inh: -1; A1 inh: 1; MC4R ag barr: 9.9*; MC4R barr conf: 8.6*; MOR DOR agonist: 4

What do the screens show for `Cc1cc(C)c2sc(N(CCCN(C)C)C(=O)c3ccc(Br)s3)nc2c1`?
NTR1 agonist: 8; sPLA2-III inh: -13; MC4R antagonist: 2; Exocytosis inh: 29; A1 inh: 1; MC4R ag barr: 16*; MC4R barr conf: 21*; MOR DOR agonist: 14

How did CC(=O)Nc1cc(-c2cccc(F)c2)cn2c(-c3ccc(F)cc3)cnc12 do in these assays?
sPLA2-III inh: 4; MC4R antagonist: 3; Exocytosis inh: -4; MC4R ag barr: 40*; MC4R barr conf: 64*; MOR DOR agonist: 2

Results for COc1cccc(-c2cnc3c(NC=O)cc(-c4cccc(C(=O)N(C)C)c4)cn23)c1 ?
sPLA2-III inh: -7; MC4R antagonist: -11; Exocytosis inh: 8; MC4R ag barr: 31*; MC4R barr conf: 21*; MOR DOR agonist: 1

What do the screens show for `C=CCCO[C@@H]1O[C@@H](C)[C@H](O)C[C@H]1O`?
NTR1 agonist: 2; sPLA2-III inh: 5; MC4R antagonist: 10; Exocytosis inh: 7; A1 inh: -1; MC4R ag barr: -1

What do the screens show for `COc1ccc(NC(=O)COC(=O)CCC2CCCCC2)cc1`?
NTR1 agonist: 0; sPLA2-III inh: 1; MC4R antagonist: 7; Exocytosis inh: -6; A1 inh: 1; MC4R ag barr: 9.9*; MC4R barr conf: 0; MOR DOR agonist: 8

What do the screens show for `COc1ccccc1N1C(=S)NC2CS(=O)(=O)CC21` (stereo unspecified)?
NTR1 agonist: 0; sPLA2-III inh: -4; MC4R antagonist: 11; Exocytosis inh: -4; A1 inh: 1; MC4R ag barr: 0

How did CCOC(=O)c1c(C)[nH]c(C(=O)CSc2ccc(Cl)cc2)c1C do in these assays?
NTR1 agonist: 2; sPLA2-III inh: -21; MC4R antagonist: -4; Exocytosis inh: 0; A1 inh: 2; MC4R ag barr: 25*; MC4R barr conf: 16*; MOR DOR agonist: 6

How did COc1cc2c(cc1NC(=O)c1cccc([N+](=O)[O-])c1)oc1ccccc12 do in these assays?
NTR1 agonist: 6; sPLA2-III inh: -1; MC4R antagonist: -23; Exocytosis inh: 0; A1 inh: 1; MC4R ag barr: 22*; MC4R barr conf: 31*; MOR DOR agonist: 47*

How did Cc1ccc(C(=O)OCC(=O)Nc2cc(C(C)(C)C)no2)c(C)c1 do in these assays?
NTR1 agonist: 5; sPLA2-III inh: -13; MC4R antagonist: 18; Exocytosis inh: 1; A1 inh: 1; MC4R ag barr: 9.9*; MC4R barr conf: 7; MOR DOR agonist: 10

How did CCCCN1CC(=O)N2[C@H]3c4ccc(OC)cc4OC[C@@H]3[C@H](c3ccccc3)[C@]2(C)C1=O do in these assays?
NTR1 agonist: 2; sPLA2-III inh: -2; MC4R antagonist: 8; Exocytosis inh: 3; A1 inh: 0; MC4R ag barr: 0

What do the screens show for `Cc1ccc(O)c(C(=O)/C=C/c2ccc3c(c2)OCCO3)c1`?
NTR1 agonist: 5; sPLA2-III inh: 4; MC4R antagonist: -2; Exocytosis inh: -3; A1 inh: 0; MC4R ag barr: 22*; MC4R barr conf: 21*; MOR DOR agonist: 4

What do the screens show for `COc1cccc(-c2cnc3c(NC=O)cc(-c4ccc(O)c(OC)c4)cn23)c1`?
sPLA2-III inh: -18; MC4R antagonist: -5; Exocytosis inh: 7; MC4R ag barr: 30*; MC4R barr conf: 30*; MOR DOR agonist: 4

Results for COc1cccc2sc(N(CCN(C)C)C(=O)/C=C/c3cccs3)nc12 ?
NTR1 agonist: 8; sPLA2-III inh: -12; MC4R antagonist: 7; Exocytosis inh: 33; A1 inh: 2; MC4R ag barr: 7

How did O=C(NC1CCCCN(Cc2cccc(F)c2)C1=O)c1ccc2ccccc2c1 (stereo unspecified) do in these assays?
sPLA2-III inh: -17

Results for CCCNC(=O)N1[C@@H](CO)[C@H](c2ccc(C3=CCCC3)cc2)[C@@H]1CN(CC)S(=O)(=O)c1ccccc1[N+](=O)[O-] ?
sPLA2-III inh: -18

How did O=C(NC(c1ccc2c(c1)OCO2)c1ccccn1)C1CCN(CCOc2ccc(Cl)cc2Cl)CC1 (stereo unspecified) do in these assays?
sPLA2-III inh: -18; MC4R antagonist: 5; Exocytosis inh: -5; MC4R ag barr: 1

Results for CC(C)(C)S(=O)(=O)N1Cc2ccc(CO)cc2[C@@H]1CCO ?
sPLA2-III inh: 0; MC4R antagonist: 11; Exocytosis inh: 0; MC4R ag barr: 0

How did O=C(C1CCCN1S(=O)(=O)c1ccc([N+](=O)[O-])cc1)N1CCc2ccccc2C1 (stereo unspecified) do in these assays?
sPLA2-III inh: -2

How did CCOc1ccc(Nc2oc(-c3ccco3)nc2C#N)cc1 do in these assays?
NTR1 agonist: -1; sPLA2-III inh: 4; MC4R antagonist: 9; Exocytosis inh: 1; A1 inh: 0; MC4R ag barr: 2
